pIC50: −log10 of the molar value.
How the values were obtained:
HOP-62 = assay: Cytotoxicity against human HOP62 cells after 48 hrs by SRB assay; assay type: functional; settings: HOP-62, 48 h
UO-31 [1] = assay: Cytotoxicity against human UO31 cells after 48 hrs by SRB assay; assay type: functional; settings: UO-31, 48 h
COLO 205 = assay: Cytotoxicity against human COLO205 cells after 48 hrs by SRB assay; assay type: functional; settings: COLO 205, 48 h
KM12 = assay: Growth inhibition of human KM12 cells assessed as cell growth at 10^-5 M incubated for 48 hrs by sulforhodamine B assay relative to control; assay type: functional; settings: KM12, 48 h, read-out: Activity
SK-MEL-2 = assay: Cytotoxicity against human SK-MEL-2 cells after 48 hrs by SRB assay; assay type: functional; settings: SK-MEL-2, 48 h; for CC50: read-out: LC50 (the source's name)
Malme-3M = assay: Growth inhibition of human MALME-3M cells assessed as cell growth at 10^-6 M incubated for 48 hrs by sulforhodamine B assay relative to control; assay type: functional; settings: read-out: Activity
HUVEC = assay: Antiproliferative activity against HUVEC cells after 4 days by Coulter counter method; assay type: cell-based; settings: Homo sapiens, 96 h
How it was run: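 Primary HUVEC, primary HMVEC-d and the HMEC-1 line seeded at 20,000 cells/well in gelatin-coated plates in EC growth medium (EGM2). After overnight incubation, 5-fold compound dilutions added. Cells proliferated four days with compound, then trypsinized and counted by Coulter counter to derive IC₅₀.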

NCI/ADR-RES = assay: Growth inhibition of human NCI/ADR-RES cells assessed as cell growth at 10^-5 M incubated for 48 hrs by sulforhodamine B assay relative to control; assay type: functional; settings: read-out: Activity
UACC-257 = assay: Growth inhibition of human UACC257 cells assessed as cell growth at 10^-8 M incubated for 48 hrs by sulforhodamine B assay relative to control; assay type: functional; settings: UACC-257, 48 h, read-out: Activity
MDA-MB-231 = assay: Growth inhibition of human MDA-MB-231 cells assessed as cell growth at 10^-4 M incubated for 48 hrs by sulforhodamine B assay relative to control; assay type: functional; settings: MDA-MB-231, 48 h, read-out: Activity
SK-MEL-5 = assay: Growth inhibition of human SK-MEL-5 cells assessed as cell growth at 10^-7 M incubated for 48 hrs by sulforhodamine B assay relative to control; assay type: functional; settings: SK-MEL-5, 48 h, read-out: Activity
HeLa = assay: Antiproliferative activity against human HeLa cells after 72 hrs by Coulter counter method; assay type: functional, cell-based
How it was run: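 Cell count assay in 96-well microtiter plates; (5–7.5) × 10⁴ tumor cells per well plus test compound. Cells proliferated at 37 °C in humidified CO₂-controlled atmosphere, 48 h for murine leukemia L1210, 72 h for human lymphocytic CEM and cervix carcinoma HeLa. Counted by Coulter counter; IC₅₀ is the concentration that inhibits proliferation by 50%.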

DU-145 [2] = assay: Growth inhibition of human DU145 cells assessed as cell growth at 10^-7 M incubated for 48 hrs by sulforhodamine B assay relative to control; assay type: functional; settings: DU-145, 48 h, read-out: Activity
OVCAR-8 = assay: Cytotoxicity against human OVCAR8 cells after 48 hrs by SRB assay; assay type: functional; settings: OVCAR-8, 48 h
MOLT-4 [3] = assay: Cytotoxicity against human MOLT4 cells after 48 hrs by SRB assay; assay type: functional; settings: MOLT-4, 48 h; for CC50: read-out: LC50 (the source's name)
OVCAR-3 = assay: Growth inhibition of human OVCAR3 cells assessed as cell growth at 10^-8 M incubated for 48 hrs by sulforhodamine B assay relative to control; assay type: functional; settings: OVCAR-3, 48 h, read-out: Activity
786-0 = assay: Growth inhibition of human 786-0 cells assessed as cell growth at 10^-7 M incubated for 48 hrs by sulforhodamine B assay relative to control; assay type: functional; settings: 786-0, 48 h, read-out: Activity
Hs-578T = assay: Growth inhibition of human Hs 578T cells assessed as cell growth at 10^-8 M incubated for 48 hrs by sulforhodamine B assay relative to control; assay type: functional; settings: read-out: Activity
SF-539 = assay: Growth inhibition of human SF539 cells assessed as cell growth at 10^-7 M incubated for 48 hrs by sulforhodamine B assay relative to control; assay type: functional; settings: SF-539, 48 h, read-out: Activity
M14 = assay: Growth inhibition of human M14 cells assessed as cell growth at 10^-5 M incubated for 48 hrs by sulforhodamine B assay relative to control; assay type: functional; settings: M14, 48 h, read-out: Activity
K562 = assay: Growth inhibition of human K562 cells assessed as cell growth at 10^-5 M incubated for 48 hrs by sulforhodamine B assay relative to control; assay type: functional; settings: K562, 48 h, read-out: Activity
SN12C = assay: Growth inhibition of human SN12C cells assessed as cell growth at 10^-6 M incubated for 48 hrs by sulforhodamine B assay relative to control; assay type: functional; settings: read-out: Activity
CCRF-CEM = assay: Growth inhibition of human CCRF-CEM cells assessed as cell growth at 10^-5 M incubated for 48 hrs by sulforhodamine B assay relative to control; assay type: functional; settings: read-out: Activity
NCI-H322M = assay: Growth inhibition of human NCI-H322M cells assessed as cell growth at 10^-6 M incubated for 48 hrs by sulforhodamine B assay relative to control; assay type: functional; settings: read-out: Activity
SR = assay: Growth inhibition of human SR cells assessed as cell growth at 10^-7 M incubated for 48 hrs by sulforhodamine B assay relative to control; assay type: functional; settings: read-out: Activity
DU-145 [4] = assay: Growth inhibition of human DU145 cells assessed as cell growth at 10^-4 M incubated for 48 hrs by sulforhodamine B assay relative to control; assay type: functional; settings: DU-145, 48 h, read-out: Activity
UO-31 [5] = assay: Growth inhibition of human UO31 cells assessed as cell growth at 10^-6 M incubated for 48 hrs by sulforhodamine B assay relative to control; assay type: functional; settings: UO-31, 48 h, read-out: Activity
MDA-MB-435 = assay: Growth inhibition of human MDA-MB-435 cells assessed as cell growth at 10^-5 M incubated for 48 hrs by sulforhodamine B assay relative to control; assay type: functional; settings: MDA-MB-435, 48 h, read-out: Activity
MOLT-4 [6] = assay: Growth inhibition of human MOLT4 cells assessed as cell growth at 10^-6 M incubated for 48 hrs by sulforhodamine B assay relative to control; assay type: functional; settings: MOLT-4, 48 h, read-out: Activity
U-251 = assay: Growth inhibition of human U251 cells assessed as cell growth at 10^-6 M incubated for 48 hrs by sulforhodamine B assay relative to control; assay type: functional; settings: U-251, 48 h, read-out: Activity
[7] = read-out: LC50 (the source's name)
[8] = read-out: pLC50 (the source's name) (converted)

C#C[C@@]1(O)[C@@H](CO)O[C@@H](n2cc(Br)c3c(N)ncnc32)[C@@H]1O
GI50 (HOP-62; read-out: GI50): 211 to 427 nM
CC50 (HOP-62; [7]): > 100000 nM
TGI (HOP-62; read-out: TGI): 4760 to 100000 nM
GI50 (UO-31 [1]; read-out: GI50): 115 to 130 nM
TGI (UO-31 [1]; read-out: TGI): 315 to 1500 nM
CC50 (UO-31 [1]; [8]): > 100000 nM
GI50 (COLO 205; read-out: GI50): 43.6 to 182 nM
CC50 (COLO 205; [7]): 8040 to 100000 nM
TGI (COLO 205; read-out: TGI): 235 to 903 nM
growth at 10 µM (KM12): 7 to 12%
GI50 (SK-MEL-2; read-out: GI50): 197 to 916 nM
CC50 (SK-MEL-2): 49500 to 100000 nM
TGI (SK-MEL-2; read-out: TGI): 430 to 758 nM
growth at 1 µM (Malme-3M): 43 to 47%
pIC50 (HUVEC): 7.74
growth at 10 µM (NCI/ADR-RES): -9%
growth at 0.01 µM (UACC-257): 87 to 100%
growth at 100 µM (MDA-MB-231): 9%
growth at 0.1 µM (SK-MEL-5): 30 to 71%
pIC50 (HeLa): 7.03
growth at 0.1 µM (DU-145 [2]): 38 to 58%
GI50 (OVCAR-8; read-out: GI50): 13.5 to 62.5 nM
CC50 (OVCAR-8; [7]): > 100000 nM
TGI (OVCAR-8; read-out: TGI): 1120 nM
TGI (OVCAR-8; read-out: pTGI (converted)): 1120 nM
GI50 (MOLT-4 [3]; read-out: GI50): 70.8 to 178 nM
CC50 (MOLT-4 [3]): > 100000 nM
TGI (MOLT-4 [3]; read-out: TGI): 778 to 100000 nM
growth at 0.01 µM (OVCAR-3): 99 to 101%
growth at 0.1 µM (786-0): 69 to 88%
growth at 0.01 µM (Hs-578T): 90 to 96%
growth at 0.1 µM (SF-539): 79 to 91%
growth at 10 µM (M14): 6 to 11%
growth at 10 µM (K562): 6 to 7%
growth at 1 µM (SN12C): 7 to 13%
growth at 10 µM (CCRF-CEM): 3 to 5%
growth at 1 µM (NCI-H322M): 26 to 33%
growth at 0.1 µM (SR): 20 to 46%
growth at 100 µM (DU-145 [4]): 8 to 10%

C#C[C@@]1(O)[C@@H](CO)O[C@@H](n2ccc3c(N)ncnc32)[C@@H]1O
TGI (HOP-62; read-out: TGI): 7910 nM
GI50 (HOP-62; read-out: pGI50 (converted)): 2040 nM
CC50 (HOP-62; [8]): > 100000 nM
TGI (HOP-62; read-out: pTGI (converted)): 7940 nM
TGI (UO-31 [1]; read-out: TGI): 3580 nM
GI50 (UO-31 [1]; read-out: pGI50 (converted)): 1410 nM
TGI (UO-31 [1]; read-out: pTGI (converted)): 3550 nM
growth at 1 µM (UO-31 [5]): 69%
TGI (COLO 205; read-out: TGI): 2670 nM
GI50 (COLO 205; read-out: pGI50 (converted)): 676 nM
CC50 (COLO 205; [8]): 8910 nM
TGI (COLO 205; read-out: pTGI (converted)): 2690 nM
growth at 10 µM (MDA-MB-435): -62%
growth at 10 µM (KM12): 2%
CC50 (SK-MEL-2): > 100000 nM
TGI (SK-MEL-2; read-out: TGI): 6320 nM
GI50 (SK-MEL-2; read-out: pGI50 (converted)): 1380 nM
TGI (SK-MEL-2; read-out: pTGI (converted)): 6310 nM
growth at 1 µM (Malme-3M): 72%
growth at 1 µM (MOLT-4 [6]): 38%
growth at 10 µM (NCI/ADR-RES): -7%
growth at 0.01 µM (UACC-257): 100%
growth at 100 µM (MDA-MB-231): -53%
growth at 0.1 µM (SK-MEL-5): 101%
pIC50 (HeLa): 6.06
growth at 0.1 µM (DU-145 [2]): 98%
TGI (OVCAR-8; read-out: TGI): 4110 nM
GI50 (OVCAR-8; read-out: pGI50 (converted)): 1020 nM
CC50 (OVCAR-8; [8]): 34700 nM
TGI (OVCAR-8; read-out: pTGI (converted)): 4070 nM
CC50 (MOLT-4 [3]): > 100000 nM
TGI (MOLT-4 [3]; read-out: TGI): > 100000 nM
GI50 (MOLT-4 [3]; read-out: pGI50 (converted)): 617 nM
TGI (MOLT-4 [3]; read-out: pTGI (converted)): > 100000 nM
growth at 0.01 µM (OVCAR-3): 105%
growth at 0.1 µM (786-0): 92%
growth at 1 µM (U-251): 80%
growth at 0.01 µM (Hs-578T): 97%
growth at 0.1 µM (SF-539): 103%
growth at 10 µM (M14): -80%
growth at 10 µM (K562): 6%
growth at 1 µM (SN12C): 45%
growth at 10 µM (CCRF-CEM): 14%
growth at 1 µM (NCI-H322M): 58%
growth at 0.1 µM (SR): 96%
growth at 100 µM (DU-145 [4]): -48%
